A short description of series [1]: Ratio of Cidofovir EC50 to compound EC50 for Vaccinia virus Lister ATCC VR-1549 infected in Vero 76 cells after 3 days by plaque reduction assays. It counts as functional. In general terms: In a plaque reduction assay, fewer plaques than in the control indicate reduced infectivity or spread.
Series [2] can be described thus: Antiviral activity against Bovine viral diarrhea virus 1-NADL ATCC VR-534 infected in MDBK cells assessed as protection from virus-induced cytopathogenicity after 3 to 4 days by MTT method. It counts as functional, cell-based. The note with it: Bovine viral diarrhea virus isolates and strains, ATCC VR-534, MDBK. Summed up:
(§1)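 Confluent monolayers grown overnight (BHK-21 at 5×10⁴ cells/well for YFV and Reo-1; MDBK at 3×10⁴ cells/well for BVDV). Infection at m.o.i. 0.01 for 2 h in maintenance MEM-Earle with 0.5% inactivated FBS, then serial compound dilutions added. Viability read by MTT after 3–4 days at 37 °C. EC50 taken from linear regression against untreated controls.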

The nature of series [3]: Cytotoxicity against mock-infected African green monkey Vero 76 cells assessed as reduction in proliferation after 48 to 96 hrs by MTT method. It counts as cell-based. The note with it: chlorocebus sabaeus, Vero 76 cells (mock-infected). Summed up: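 Vero-76 cells seeded at 4 × 10⁵ cells/mL in D-MEM with L-glutamine, kanamycin and 10% FBS. Incubated at 37 °C, 5% CO₂, with or without serial dilutions of compound; viability read by MTT after 48–96 h. Run in parallel with antiviral assays. CC50 obtained by linear regression of % of untreated control.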
On the technique in general: Tetrazolium dyes change colour on reduction, which living cells bring about.

Series [4] is described as follows: Cytotoxicity against mock-infected hamster BHK21 cells assessed as reduction in proliferation after 72 hrs by MTT method. It is filed as cell-based, Mesocricetus auratus, BHK-21. Summed up: (§2)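 MDBK and BHK cells seeded at 6 × 10⁵ and 1 × 10⁶ cells/mL respectively. Medium was MEM-Earle with L-glutamine, 1 mM pyruvate and kanamycin, plus 10% horse serum (MDBK) or 10% FBS (BHK). Cells exposed to serial compound dilutions at 37 °C, 5% CO₂; MTT viability read at 72 h. CC50 by linear regression versus untreated controls.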

Series [5] can be described thus: Cytotoxicity against mock-infected human MT4 cells assessed as reduction in proliferation after 96 hrs by MTT method. It is filed as cell-based. Summed up:
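Exponentially growing MT-4 cells seeded at 1 × 10⁵ cells/mL in RPMI-1640 with 10% FBS, penicillin and streptomycin. Held 96 h at 37 °C, 5% CO₂ with or without serial compound dilutions; viability by MTT. Compounds dissolved in DMSO at 100 mM stock, then diluted in medium. CC50 by linear regression.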

Series [6] in a line: Half life in pH 7.4 buffered solution. It is filed as physicochemical. The essentials:
(§3)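 Compound kept at 37 °C in pH 7.4 phosphate buffer (chemical) or plasma (enzymatic), sampled hourly. Plasma aliquots extracted with acetonitrile (1:2) and centrifuged 1000 g for 10 min. Supernatant or buffer analysed by reversed-phase HPLC, methanol/water 80:20, detection at 250 nm. Pseudo-first-order t½ taken from the slope of log remaining compound versus time.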

Another series relates to Yellow fever virus. Nature of the series: Antiviral activity against Yellow fever virus 17D Stamaril Pasteur J07B01 infected in BHK21 cells assessed as protection from virus-induced cytopathogenicity after 3 to 4 days by MTT method. It counts as functional, cell-based. The note with it: Stamaril Pasteur J07B01, BHK-21. Summed up:
as §1

A short description of series [7]: Antiviral activity against Human respiratory syncytial virus A2 ATCC VR-1540 infected in Vero 76 cells after 5 days by plaque reduction assays. It counts as functional, cell-based. Particulars: ATCC VR-1540, Vero 76, 120 h.
A short description of series [8]: Cytotoxicity against mock-infected bovine MDBK cells assessed as reduction in proliferation after 72 hrs by MTT method. It counts as cell-based, Bos taurus. Particulars: cattle. Summed up: as §2
For another series, the system named is Human alphaherpesvirus 1. Nature of the series: Antiviral activity against Human herpesvirus 1 strain KOS ATCC VR- 1493 infected in Vero 76 cells after 3 days by plaque reduction assays. The note with it: Human alphaherpesvirus 1, KOS ATCC VR1493, Vero 76, 72 h. It is filed as functional, organism-based.
Series [9] in a line: Antiviral activity against Vaccinia virus Lister ATCC VR-1549 infected in Vero 76 cells after 3 days by plaque reduction assays. The note with it: ATCC VR-1549, Vero 76, 72 h. It is filed as functional, cell-based.
Series [10] is described as follows: Half life in plasma (unknown origin). Particulars: unidentified. It counts as ADME, cell-free. The essentials: as §3
The subject of the next series is Coxsackievirus B5. Nature of the series: Antiviral activity against Coxsackievirus B5 Faulkner (ATCC VR-185) infected in Vero 76 cells after 3 days by plaque reduction assays. The note with it: Enterovirus B, Vero 76, 72 h. It counts as functional, organism-based.
Series [11] can be described thus: Antiviral activity against Simian virus 12 3651 (ATCC VR- 214) infected in BHK21 cells assessed as protection from virus-induced cytopathogenicity after 3 to 4 days by MTT method. The note with it: BHK-21. It counts as functional, cell-based. The essentials:
as §1
A general note: Protection from cytopathic effect is a common read-out in antiviral testing.

In series [12] the test system is Vesicular stomatitis Indiana virus. The experiment in a line: Antiviral activity against Vesicular stomatitis Indiana virus ATCC VR 158 infected in Vero 76 cells after 2 days by plaque reduction assays. It is filed as functional, organism-based. The note with it: ATCC VR 158, Vero 76, 48 h.
Series [13] relates to Human poliovirus 1 strain Sabin. Nature of the series: Antiviral activity against Poliovirus 1 strain Sabin ATCC VR-1562 infected in Vero 76 cells after 2 days by plaque reduction assays. It counts as functional, organism-based. The note with it: Enterovirus C, ATCC VR-1562, Vero 76, 48 h.
The test system of series [14] is Human immunodeficiency virus 1. Nature of the series: Antiviral activity against HIV-13B infected in MT4 cells assessed as protection from virus-induced cytopathogenicity after 4 days by MTT method. The note with it: Human immunodeficiency virus 1, 3B, MT4, 96 h. It counts as functional, organism-based. Summed up: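 HIV-1 IIIB, taken from persistently infected H9/IIIB supernatant. MT-4 cells (1×10⁴/well) in RPMI with serial compound dilutions, infected with 100 CCID50 (m.o.i. 0.01). Viability by MTT after 4 days at 37 °C. EC50 = 50% protection from cytopathogenicity, by linear regression against untreated controls. Compounds kept as 100 mM DMSO stocks, diluted in medium.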

A value given as a limit tells only on which side of the number the result lay.

In general, EC50 refers to the concentration giving half of the maximal effect. A word on the CC50: it is the concentration giving 50% cytotoxicity. The half-life is how long it takes for the measured level to halve. `N#Cc1ccc(-c2nc3cc(Br)cnc3[nH]2)cc1`: the “Ratio EC50” value in [1] is 10. In addition, the EC50 in [2] is above 100 µM; with Yellow fever virus, above 100 µM; in [7], above 73 µM; with Human alphaherpesvirus 1, 15 µM; in series [9], 2 µM; in the series with Coxsackievirus B5, above 73 µM. The EC50 is above 100 µM in series [11], above 73 µM in series [12] and above 73 µM in series [13]. The CC50 in series [3] is 73 µM. Also, the CC50 at 72 h in [4] and in [8] was above 100 µM each time. Further, the cytotoxic concentration (CC50) at 96 h in [5] worked out at 53 µM. Also, the half-life was above 4 h in [6] and 2 h in series [10].

For the compound `CC(=O)c1ccc(-c2nc3cccnc3[nH]2)cc1`, the EC50 in [2] was 65 µM; with Yellow fever virus, above 100 µM; in [14], above 100 µM; in series [7], above 100 µM; in the series on Human alphaherpesvirus 1, above 100 µM; in series [9] it was above 100 µM. The EC50 (with Coxsackievirus B5; in series [11]; in [12]; in [13]) was above 100 µM each time. In [3], the CC50 is above 100 µM. Moreover, the CC50 at 72 h in series [4] and in series [8] was above 100 µM in each case. In addition, in series [5], the CC50 at 96 h was above 100 µM.

For `CC(=O)c1ccc(-c2nc3cc(Br)cnc3[nH]2)cc1`, the EC50 was above 100 µM in series [2]; above 100 µM in the series with Yellow fever virus; 28 µM in [14]; above 50 µM in series [7]; above 50 µM in the series with Human alphaherpesvirus 1; above 50 µM in [9]. Further, the EC50 in the series on Coxsackievirus B5 is above 50 µM; in series [11], above 100 µM; in series [12], above 50 µM; in [13], above 50 µM. Further, the CC50 in [3] was found to be 50 µM. Besides, the CC50 at 72 h in series [4] and in series [8] was above 100 µM in each case. In addition, the CC50 at 96 h in [5] came to 28 µM.

Regarding `FC(F)(F)c1ccc(-c2nc3cc(Br)cnc3[nH]2)cc1`, the EC50 in series [2] is above 100 µM; in the series on Yellow fever virus, above 100 µM; in [14], above 100 µM; in [7], above 100 µM; in the series on Human alphaherpesvirus 1, above 100 µM; in series [9], 4 µM. The EC50 (in the series on Coxsackievirus B5; in [11]; in [12]; in [13]) was above 100 µM throughout. The CC50 in series [3] was above 100 µM. The CC50 at 72 h in series [4] and in series [8] was above 100 µM throughout. Moreover, in series [5], the CC50 at 96 h was above 100 µM.

Consider `Nc1c(/N=C/c2ccc(C(F)(F)F)cc2)cc2cccnc2c1Cl`, for which the EC50 in [2] was 14 µM; in the series with Yellow fever virus it was above 25 µM; in [14], above 100 µM; in series [7], 12 µM; with Human alphaherpesvirus 1, above 100 µM; in series [9] it was above 90 µM. Moreover, the concentration for a half-maximal effect (EC50) was 29 µM in the series on Coxsackievirus B5, above 25 µM in [11], above 90 µM in series [12] and 57 µM in [13]. In series [3], the CC50 was 90 µM. Also, the CC50 at 72 h in series [4] is above 25 µM; in [8], above 100 µM. Besides, the CC50 at 96 h in [5] was 49 µM.

`N#Cc1ccc(/C=N/c2cc3cccnc3c(Cl)c2N)cc1`: the concentration for a half-maximal effect (EC50) in series [2] is 2 µM; with Yellow fever virus, above 100 µM; in series [14], above 100 µM; in series [7], 26 µM; in the series with Human alphaherpesvirus 1, above 100 µM; in series [9], above 100 µM. Moreover, the EC50 was 46 µM in the series on Coxsackievirus B5, above 100 µM in series [11], above 100 µM in [12] and above 100 µM in series [13]. Moreover, in series [3], the CC50 is above 100 µM. Also, the CC50 at 72 h in [4] and in [8] was above 100 µM in each case. In series [5], the CC50 at 96 h amounted to 46 µM.

As for `Nc1c(/N=C/c2ccc([N+](=O)[O-])cc2)cc2cccnc2c1Cl`, the EC50 in series [2] was 1.7 µM; in the series on Yellow fever virus, above 100 µM; in series [14], above 100 µM; in series [7], 14 µM; in the series with Human alphaherpesvirus 1 it was above 100 µM; in series [9], 88 µM. Also, the EC50 (in the series with Coxsackievirus B5; in [11]; in series [12]; in [13]) was above 100 µM in each case. The CC50 in series [3] was above 100 µM. Besides, the CC50 at 72 h in [4] and in series [8] was above 100 µM throughout. In addition, in series [5], the CC50 at 96 h turned out to be 53 µM.

On to `FC(F)(F)c1ccc(-c2nc3cccnc3[nH]2)cc1`, for which the EC50 (in series [2]; with Yellow fever virus; in series [14]; in series [7]; in the series with Human alphaherpesvirus 1; in series [9]) was above 100 µM throughout. Also, the EC50 was 18 µM in the series with Coxsackievirus B5, above 100 µM in series [11], above 100 µM in [12] and above 100 µM in series [13]. In addition, the CC50 in series [3] was above 100 µM. Further, the CC50 at 72 h in [4] and in series [8] was above 100 µM each time. The CC50 at 96 h in series [5] is above 100 µM.
